Measured values as given in ChEMBL document CHEMBL1145212, “Fluorinated diaryl sulfides as serotonin transporter ligands: synthesis, structure-activity relationship study, and in vivo evaluation of fluorine-18-labeled compounds as PET imaging agents” (J Med Chem, 2005).

Legend:
Rattus norvegicus [1] = species: Rattus norvegicus; test: Regional uptake of [18F]AFA in hippocampus of rat pretreated with compound GBR-12935; n=3; type: functional, organism-based; conditions: tested as the 18F-labelled form
How it was run: (§1)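 Male Sprague-Dawley rats, three per group, received blocker (2 mg/kg iv in saline) or saline only (controls) 10–15 min before about 20 µCi of tail-vein F-18 radioligand. Killed 60 min after tracer. Blood and brain regions weighed and gamma-counted. %ID/g was decay- and tail-corrected; mean ± SD.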

Rattus norvegicus [2] = species: Rattus norvegicus; test: Regional uptake of [18F]AFA in thalamus of rat pretreated with compound citalopram; n=3; type: functional, organism-based; conditions: tested as the 18F-labelled form; how it was run: as §1
Rattus norvegicus [3] = species: Rattus norvegicus; test: Regional uptake of [18F]AFA in frontal cortex of rat pretreated with compound citalopram; n=3; type: functional, organism-based; conditions: tested as the 18F-labelled form; how it was run: as §1
Rattus norvegicus [4] = species: Rattus norvegicus; test: Regional uptake of [18F]-AFA in hypothalamus of rat pretreated with compound 7f; n=3; type: functional, organism-based; conditions: tested as the 18F-labelled form
Rattus norvegicus [5] = species: Rattus norvegicus; test: Regional uptake of [18F]AFA in frontal cortex of rat pretreated with compound 7f; n=3; type: functional, organism-based; conditions: tested as the 18F-labelled form
Rattus norvegicus [6] = species: Rattus norvegicus; test: Regional uptake of [18F]-AFA in striatum of rat pretreated with compound GBR-12935; n=3; type: functional, organism-based; conditions: tested as the 18F-labelled form; how it was run: as §1
Rattus norvegicus [7] = species: Rattus norvegicus; test: Regional uptake of [18F]AFA in thalamus of rat pretreated with compound GBR-12935; n=3; type: functional, organism-based; conditions: tested as the 18F-labelled form; how it was run: as §1
[8] = biological target: Sodium-dependent serotonin transporter (Rattus norvegicus) (UniProt P31652); test: Specific binding in rat hypothalamus at 90 min postinjection in vivo; type: functional, organism-based; conditions: tested as the 18F-labelled form
How it was run: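 Male Sprague-Dawley rats, n=3 per time point, received about 20 µCi of F-18 radioligand in saline iv by tail vein and were killed at 10–120 min. %ID/g was measured with decay and tail-residual correction. Hypothalamic specific binding = (%ID/g hypothalamus − %ID/g cerebellum)/%ID/g cerebellum; mean ± SD.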

[9] = biological target: Sodium-dependent serotonin transporter (Rattus norvegicus) (UniProt P31652); test: Specific binding of [18F]AFA in rat hypothalamus after GBR-12935 treatment; n=3; type: functional, tissue-based; conditions: tested as the 18F-labelled form
How it was run: (§2)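 Rats, three per group, were pretreated iv with blocker at 2 mg/kg in saline, or with saline as control, 10–15 min before tail-vein F-18 radioligand (about 20 µCi). Killed at 60 min and regional %ID/g determined. Specific binding = (region activity − cerebellum activity)/cerebellum activity; mean ± SD.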

[10] = biological target: Sodium-dependent serotonin transporter (Rattus norvegicus) (UniProt P31652); test: Specific binding of [18F]-AFA in rat striatum after citalopram treatment; n=3; type: functional, tissue-based; conditions: tested as the 18F-labelled form; how it was run: as §2
Rattus norvegicus [11] = species: Rattus norvegicus; test: Regional uptake of [18F]AFA in hippocampus of rat pretreated with compound 7f; n=3; type: functional, organism-based; conditions: tested as the 18F-labelled form
Rattus norvegicus [12] = species: Rattus norvegicus; test: Regional uptake of [18F]AFA in hippocampus of rat pretreated with compound citalopram; n=3; type: functional, organism-based; conditions: tested as the 18F-labelled form; how it was run: as §1
Rattus norvegicus [13] = species: Rattus norvegicus; test: Regional uptake of [18F]AFP in thalamus of rat pretreated with compound 7f; n=3; conditions: tested as the 18F-labelled form
[14] = biological target: Sodium-dependent serotonin transporter (Homo sapiens, UniProt P31645); test: In vitro displacement of [3H]paroxetine from human serotonin transporter expressed in HEK293 cells; type: cell-based
Rattus norvegicus [15] = species: Rattus norvegicus; test: Regional uptake of [18F]-AFA in hypothalamus of rat pretreated with compound nisoxetine; n=3; type: functional, organism-based; conditions: tested as the 18F-labelled form; how it was run: as §1
[16] = biological target: Sodium-dependent serotonin transporter (Rattus norvegicus) (UniProt P31652); test: Specific binding of [18F]AFA in rat frontal cortex after nisoxetine treatment; n=3; type: functional, tissue-based; conditions: tested as the 18F-labelled form; how it was run: as §2
[17] = biological target: Sodium-dependent serotonin transporter (Rattus norvegicus) (UniProt P31652); test: Specific binding of [18F]AFA in rat hippocampus after citalopram treatment; n=3; type: functional, tissue-based; conditions: tested as the 18F-labelled form; how it was run: as §2
Rattus norvegicus [18] = species: Rattus norvegicus; test: Regional uptake of [18F]AFA in hypothalamus of rat pretreated with compound citalopram; n=3; type: functional, organism-based; conditions: tested as the 18F-labelled form; how it was run: as §1
Rattus norvegicus [19] = species: Rattus norvegicus; test: Regional uptake of [18F]-AFA in blood of rat pretreated with compound citalopram; n=3; type: functional, organism-based; conditions: tested as the 18F-labelled form; how it was run: as §1
Rattus norvegicus [20] = species: Rattus norvegicus; test: Regional uptake of [18F]-AFP in striatum of rat pretreated with compound 7f; n=3; conditions: tested as the 18F-labelled form
[21] = biological target: Sodium-dependent serotonin transporter (Rattus norvegicus) (UniProt P31652); test: Specific binding of [18F]AFA in rat hippocampus after nisoxetine treatment; n=3; type: functional, tissue-based; conditions: tested as the 18F-labelled form; how it was run: as §2
[22] = biological target: Sodium-dependent serotonin transporter (Rattus norvegicus) (UniProt P31652); test: Specific binding of [18F]AFA in rat hippocampus after GBR-12935 treatment; n=3; type: functional, tissue-based; conditions: tested as the 18F-labelled form; how it was run: as §2
[23] = biological target: Sodium-dependent serotonin transporter (Rattus norvegicus) (UniProt P31652); test: Specific binding of [18F]AFA in rat thalamus after GBR-12935 treatment; n=3; type: functional, tissue-based; conditions: tested as the 18F-labelled form; how it was run: as §2
[24] = biological target: Sodium-dependent serotonin transporter (Rattus norvegicus) (UniProt P31652); test: Specific binding of [18F]AFA in rat thalamus after nisoxetine treatment; n=3; type: functional, tissue-based; conditions: tested as the 18F-labelled form; how it was run: as §2

Chain of Sodium-dependent serotonin transporter (Rattus norvegicus) (P31652 whole entry): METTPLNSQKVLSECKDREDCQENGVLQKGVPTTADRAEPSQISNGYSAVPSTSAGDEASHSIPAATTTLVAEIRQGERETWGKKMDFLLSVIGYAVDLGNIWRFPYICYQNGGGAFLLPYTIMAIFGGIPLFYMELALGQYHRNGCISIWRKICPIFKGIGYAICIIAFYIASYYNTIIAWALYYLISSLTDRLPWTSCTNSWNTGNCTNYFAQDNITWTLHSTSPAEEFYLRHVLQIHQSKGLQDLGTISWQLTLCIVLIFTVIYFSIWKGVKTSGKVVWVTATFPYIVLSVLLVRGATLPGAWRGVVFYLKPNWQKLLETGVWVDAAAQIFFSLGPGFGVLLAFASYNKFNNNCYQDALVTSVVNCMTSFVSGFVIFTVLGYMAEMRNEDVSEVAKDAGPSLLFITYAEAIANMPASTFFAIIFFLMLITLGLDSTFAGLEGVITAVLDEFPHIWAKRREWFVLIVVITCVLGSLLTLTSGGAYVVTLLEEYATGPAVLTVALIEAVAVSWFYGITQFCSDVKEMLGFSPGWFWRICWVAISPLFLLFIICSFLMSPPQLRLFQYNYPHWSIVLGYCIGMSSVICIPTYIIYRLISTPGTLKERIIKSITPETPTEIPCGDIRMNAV
Chain of Sodium-dependent serotonin transporter (P31645 whole entry): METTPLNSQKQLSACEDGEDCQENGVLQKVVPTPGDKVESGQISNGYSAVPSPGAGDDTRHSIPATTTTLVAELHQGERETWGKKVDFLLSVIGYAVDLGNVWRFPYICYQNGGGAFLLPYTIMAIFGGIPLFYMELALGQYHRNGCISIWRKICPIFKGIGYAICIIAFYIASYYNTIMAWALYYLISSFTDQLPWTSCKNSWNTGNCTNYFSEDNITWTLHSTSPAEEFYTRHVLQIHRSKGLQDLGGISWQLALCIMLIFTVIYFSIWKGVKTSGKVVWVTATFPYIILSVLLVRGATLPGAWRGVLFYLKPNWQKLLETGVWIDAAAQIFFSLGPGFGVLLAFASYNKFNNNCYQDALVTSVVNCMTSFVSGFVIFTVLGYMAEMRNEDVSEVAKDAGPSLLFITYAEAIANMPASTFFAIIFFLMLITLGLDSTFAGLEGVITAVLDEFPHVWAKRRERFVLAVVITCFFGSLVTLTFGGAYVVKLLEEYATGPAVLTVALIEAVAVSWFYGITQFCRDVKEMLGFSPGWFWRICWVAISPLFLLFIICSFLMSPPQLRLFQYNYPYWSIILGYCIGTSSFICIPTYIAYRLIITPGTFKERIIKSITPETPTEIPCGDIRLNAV

Specific binding (dimensionless ratio) [8]: 1.85
Specific binding [9]: 0.87 %ID/g
Specific binding [10]: 0.45 %ID/g
Ki [14]: 3.58 nM
Specific binding [16]: 0.72 %ID/g
Specific binding [17]: 0.32 %ID/g
Specific binding [21]: 1.02 %ID/g
Specific binding [22]: 0.77 %ID/g
Specific binding [23]: 0.98 %ID/g
Specific binding [24]: 0.88 %ID/g
Structure (SMILES): CN(C)Cc1ccccc1Sc1ccc(CCCF)cc1N
Uptake (Rattus norvegicus [1]): 0.16 %ID/g
Uptake (Rattus norvegicus [2]): 0.15 %ID/g
Uptake (Rattus norvegicus [3]): 0.16 %ID/g
Uptake (Rattus norvegicus [4]): 0.1 %ID/g
Uptake (Rattus norvegicus [5]): 0.08 %ID/g
Uptake (Rattus norvegicus [6]): 0.17 %ID/g
Uptake (Rattus norvegicus [7]): 0.18 %ID/g
Uptake (Rattus norvegicus [11]): 0.08 %ID/g
Uptake (Rattus norvegicus [12]): 0.11 %ID/g
Uptake (Rattus norvegicus [13]): 0.1 %ID/g
Uptake (Rattus norvegicus [15]): 0.15 %ID/g
Uptake (Rattus norvegicus [18]): 0.13 %ID/g
Uptake (Rattus norvegicus [19]): 0.09 %ID/g
Uptake (Rattus norvegicus [20]): 0.08 %ID/g
